In ChEMBL document CHEMBL5058577, “EUbOPEN Chemogenomics Library 2 (Multiplex)” (2022):

Tested on: HEK-293T
Experiment: Multiplex assay against HEK293T
Format: toxicity, cell-based
Conditions: human
In short: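 Tubulin, mitochondrial-mass and membrane-permeability phenotypes are per cents of healthy-nucleus cells. Cells were gated by CellPathfinder machine learning into Hoechst high-intensity objects or normal cells, normal cells into healthy, pyknosed or fragmented nuclei, and pyknosed cells into mitotic or apoptotic. Before that, live cells stained at seeding with Hoechst33342, BioTracker Green Microtubule Cytoskeleton Dye, MitoTracker Red and Annexin V Alexa Fluor 680 were imaged on a CQ1 microscope at 37°C and 5% CO2 after compound addition.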

[1] = 12 h, 1 µM, compound concentration 1 uM, replicate 1
[2] = 12 h, 1 µM, compound concentration 1 uM, replicate 2
[3] = 12 h, 10 µM, compound concentration 10 uM, replicate 1
[4] = 12 h, 10 µM, compound concentration 10 uM, replicate 2
[5] = 24 h, 1 µM, compound concentration 1 uM, replicate 1
[6] = 24 h, 1 µM, compound concentration 1 uM, replicate 2
[7] = 24 h, 10 µM, compound concentration 10 uM, replicate 1
[8] = 24 h, 10 µM, compound concentration 10 uM, replicate 2
[9] = 48 h, 1 µM, compound concentration 1 uM, replicate 1
[10] = 48 h, 1 µM, compound concentration 1 uM, replicate 2
[11] = 48 h, 10 µM, compound concentration 10 uM, replicate 1
[12] = 48 h, 10 µM, compound concentration 10 uM, replicate 2

Cc1ccc(/C(=C\CN2CCCC2)c2ccccn2)cc1 [TRIPROLIDINE]
Population Apoptotic (%) [1]: 34% | Population Fragmented Nuclei (%) [1]: 6% | Population Healthy Nuclei (%) [1]: 83% | Population Hoechst High Intensity Objects (%) [1]: 7% | Population Membrane Permeable-Phenotype (%) [1]: 0% | Population Mitochondria Different-Phenotype (%) [1]: 45% | Population Mitotic Cells (%) [1]: 65% | Population Normal (%) [1]: 92% | Population Pyknosed Nuclei (%) [1]: 9% | Population Tubulin-Different-Phenotype (%) [1]: 24% | Total Cell Count [1]: 424 | Population Apoptotic (%) [2]: 50% | Population Fragmented Nuclei (%) [2]: 3% | Population Healthy Nuclei (%) [2]: 84% | Population Hoechst High Intensity Objects (%) [2]: 5% | Population Mitochondria Different-Phenotype (%) [2]: 55% | Population Mitotic Cells (%) [2]: 50% | Population Normal (%) [2]: 94% | Population Pyknosed Nuclei (%) [2]: 11% | Population Tubulin-Different-Phenotype (%) [2]: 17% | Total Cell Count [2]: 446 | Population Apoptotic (%) [3]: 44% | Population Fragmented Nuclei (%) [3]: 10% | Population Healthy Nuclei (%) [3]: 72% | Population Hoechst High Intensity Objects (%) [3]: 15% | Population Membrane Permeable-Phenotype (%) [3]: 0% | Population Mitochondria Different-Phenotype (%) [3]: 67% | Population Mitotic Cells (%) [3]: 56% | Population Normal (%) [3]: 84% | Population Pyknosed Nuclei (%) [3]: 16% | Population Tubulin-Different-Phenotype (%) [3]: 53% | Total Cell Count [3]: 368 | Population Fragmented Nuclei (%) [4]: 6% | Population Healthy Nuclei (%) [4]: 77% | Population Hoechst High Intensity Objects (%) [4]: 8% | Population Mitochondria Different-Phenotype (%) [4]: 74% | Population Normal (%) [4]: 91% | Population Pyknosed Nuclei (%) [4]: 15% | Population Tubulin-Different-Phenotype (%) [4]: 45% | Total Cell Count [4]: 344 | Population Apoptotic (%) [5]: 30% | Population Fragmented Nuclei (%) [5]: 10% | Population Healthy Nuclei (%) [5]: 78% | Population Hoechst High Intensity Objects (%) [5]: 3% | Population Membrane Permeable-Phenotype (%) [5]: 0% | Population Mitochondria Different-Phenotype (%) [5]: 27% | Population Mitotic Cells (%) [5]: 70% | Population Normal (%) [5]: 96% | Population Pyknosed Nuclei (%) [5]: 10% | Population Tubulin-Different-Phenotype (%) [5]: 18% | Total Cell Count [5]: 574 | Population Fragmented Nuclei (%) [6]: 9% | Population Healthy Nuclei (%) [6]: 82% | Population Hoechst High Intensity Objects (%) [6]: 7% | Population Mitochondria Different-Phenotype (%) [6]: 34% | Population Mitotic Cells (%) [6]: 69% | Population Normal (%) [6]: 92% | Population Pyknosed Nuclei (%) [6]: 7% | Population Tubulin-Different-Phenotype (%) [6]: 9% | Total Cell Count [6]: 541 | Population Apoptotic (%) [7]: 36% | Population Fragmented Nuclei (%) [7]: 8% | Population Healthy Nuclei (%) [7]: 78% | Population Hoechst High Intensity Objects (%) [7]: 9% | Population Membrane Permeable-Phenotype (%) [7]: 0% | Population Mitochondria Different-Phenotype (%) [7]: 55% | Population Mitotic Cells (%) [7]: 63% | Population Normal (%) [7]: 90% | Population Pyknosed Nuclei (%) [7]: 13% | Population Tubulin-Different-Phenotype (%) [7]: 43% | Total Cell Count [7]: 490 | Population Apoptotic (%) [8]: 27% | Population Fragmented Nuclei (%) [8]: 9% | Population Healthy Nuclei (%) [8]: 80% | Population Hoechst High Intensity Objects (%) [8]: 4% | Population Mitochondria Different-Phenotype (%) [8]: 54% | Population Mitotic Cells (%) [8]: 72% | Population Normal (%) [8]: 95% | Population Pyknosed Nuclei (%) [8]: 10% | Population Tubulin-Different-Phenotype (%) [8]: 26% | Total Cell Count [8]: 464 | Population Apoptotic (%) [9]: 16% | Population Fragmented Nuclei (%) [9]: 14% | Population Healthy Nuclei (%) [9]: 79% | Population Hoechst High Intensity Objects (%) [9]: 1% | Population Membrane Permeable-Phenotype (%) [9]: 2% | Population Mitochondria Different-Phenotype (%) [9]: 17% | Population Mitotic Cells (%) [9]: 83% | Population Normal (%) [9]: 98% | Population Pyknosed Nuclei (%) [9]: 6% | Population Tubulin-Different-Phenotype (%) [9]: 11% | Total Cell Count [9]: 950 | Population Apoptotic (%) [10]: 37% | Population Fragmented Nuclei (%) [10]: 10% | Population Healthy Nuclei (%) [10]: 84% | Population Hoechst High Intensity Objects (%) [10]: 3% | Population Membrane Permeable-Phenotype (%) [10]: 1% | Population Mitochondria Different-Phenotype (%) [10]: 13% | Population Mitotic Cells (%) [10]: 62% | Population Normal (%) [10]: 96% | Population Pyknosed Nuclei (%) [10]: 4% | Population Tubulin-Different-Phenotype (%) [10]: 6% | Total Cell Count [10]: 837 | Population Apoptotic (%) [11]: 43% | Population Fragmented Nuclei (%) [11]: 16% | Population Healthy Nuclei (%) [11]: 74% | Population Hoechst High Intensity Objects (%) [11]: 6% | Population Membrane Permeable-Phenotype (%) [11]: 0% | Population Mitochondria Different-Phenotype (%) [11]: 46% | Population Mitotic Cells (%) [11]: 56% | Population Normal (%) [11]: 93% | Population Pyknosed Nuclei (%) [11]: 9% | Population Tubulin-Different-Phenotype (%) [11]: 29% | Total Cell Count [11]: 674 | Population Apoptotic (%) [12]: 33% | Population Fragmented Nuclei (%) [12]: 13% | Population Healthy Nuclei (%) [12]: 78% | Population Hoechst High Intensity Objects (%) [12]: 4% | Population Membrane Permeable-Phenotype (%) [12]: 1% | Population Mitochondria Different-Phenotype (%) [12]: 43% | Population Mitotic Cells (%) [12]: 66% | Population Normal (%) [12]: 95% | Population Pyknosed Nuclei (%) [12]: 7% | Population Tubulin-Different-Phenotype (%) [12]: 25% | Total Cell Count [12]: 644

CCCC(CCC)C(=O)O [VALPROIC ACID]
Population Apoptotic (%) [1]: 39% | Population Fragmented Nuclei (%) [1]: 6% | Population Healthy Nuclei (%) [1]: 81% | Population Hoechst High Intensity Objects (%) [1]: 6% | Population Membrane Permeable-Phenotype (%) [1]: 0% | Population Mitochondria Different-Phenotype (%) [1]: 29% | Population Mitotic Cells (%) [1]: 60% | Population Normal (%) [1]: 93% | Population Pyknosed Nuclei (%) [1]: 12% | Population Tubulin-Different-Phenotype (%) [1]: 20% | Total Cell Count [1]: 513 | Population Apoptotic (%) [2]: 28% | Population Fragmented Nuclei (%) [2]: 5% | Population Healthy Nuclei (%) [2]: 79% | Population Hoechst High Intensity Objects (%) [2]: 5% | Population Mitochondria Different-Phenotype (%) [2]: 46% | Population Mitotic Cells (%) [2]: 71% | Population Normal (%) [2]: 94% | Population Pyknosed Nuclei (%) [2]: 15% | Population Tubulin-Different-Phenotype (%) [2]: 16% | Total Cell Count [2]: 367 | Population Apoptotic (%) [3]: 34% | Population Fragmented Nuclei (%) [3]: 6% | Population Healthy Nuclei (%) [3]: 82% | Population Hoechst High Intensity Objects (%) [3]: 6% | Population Membrane Permeable-Phenotype (%) [3]: 0% | Population Mitochondria Different-Phenotype (%) [3]: 40% | Population Mitotic Cells (%) [3]: 66% | Population Normal (%) [3]: 93% | Population Pyknosed Nuclei (%) [3]: 11% | Population Tubulin-Different-Phenotype (%) [3]: 26% | Total Cell Count [3]: 455 | Population Apoptotic (%) [4]: 44% | Population Fragmented Nuclei (%) [4]: 7% | Population Healthy Nuclei (%) [4]: 81% | Population Mitochondria Different-Phenotype (%) [4]: 49% | Population Mitotic Cells (%) [4]: 55% | Population Tubulin-Different-Phenotype (%) [4]: 20% | Total Cell Count [4]: 446 | Population Apoptotic (%) [5]: 28% | Population Fragmented Nuclei (%) [5]: 8% | Population Healthy Nuclei (%) [5]: 78% | Population Hoechst High Intensity Objects (%) [5]: 4% | Population Membrane Permeable-Phenotype (%) [5]: 1% | Population Mitochondria Different-Phenotype (%) [5]: 22% | Population Mitotic Cells (%) [5]: 71% | Population Normal (%) [5]: 95% | Population Pyknosed Nuclei (%) [5]: 12% | Population Tubulin-Different-Phenotype (%) [5]: 16% | Total Cell Count [5]: 663 | Population Apoptotic (%) [6]: 45% | Population Fragmented Nuclei (%) [6]: 6% | Population Healthy Nuclei (%) [6]: 83% | Population Membrane Permeable-Phenotype (%) [6]: 0% | Population Mitochondria Different-Phenotype (%) [6]: 26% | Population Mitotic Cells (%) [6]: 54% | Population Pyknosed Nuclei (%) [6]: 9% | Population Tubulin-Different-Phenotype (%) [6]: 10% | Total Cell Count [6]: 469 | Population Apoptotic (%) [7]: 28% | Population Fragmented Nuclei (%) [7]: 9% | Population Healthy Nuclei (%) [7]: 81% | Population Hoechst High Intensity Objects (%) [7]: 4% | Population Membrane Permeable-Phenotype (%) [7]: 0% | Population Mitochondria Different-Phenotype (%) [7]: 16% | Population Mitotic Cells (%) [7]: 71% | Population Normal (%) [7]: 95% | Population Pyknosed Nuclei (%) [7]: 9% | Population Tubulin-Different-Phenotype (%) [7]: 15% | Total Cell Count [7]: 649 | Population Apoptotic (%) [8]: 23% | Population Fragmented Nuclei (%) [8]: 8% | Population Healthy Nuclei (%) [8]: 86% | Population Hoechst High Intensity Objects (%) [8]: 3% | Population Mitochondria Different-Phenotype (%) [8]: 30% | Population Mitotic Cells (%) [8]: 76% | Population Normal (%) [8]: 96% | Population Pyknosed Nuclei (%) [8]: 5% | Population Tubulin-Different-Phenotype (%) [8]: 11% | Total Cell Count [8]: 593 | Population Apoptotic (%) [9]: 19% | Population Fragmented Nuclei (%) [9]: 14% | Population Healthy Nuclei (%) [9]: 78% | Population Hoechst High Intensity Objects (%) [9]: 2% | Population Membrane Permeable-Phenotype (%) [9]: 3% | Population Mitochondria Different-Phenotype (%) [9]: 11% | Population Mitotic Cells (%) [9]: 80% | Population Normal (%) [9]: 97% | Population Pyknosed Nuclei (%) [9]: 6% | Population Tubulin-Different-Phenotype (%) [9]: 9% | Total Cell Count [9]: 1112 | Population Apoptotic (%) [10]: 36% | Population Fragmented Nuclei (%) [10]: 10% | Population Healthy Nuclei (%) [10]: 81% | Population Hoechst High Intensity Objects (%) [10]: 3% | Population Membrane Permeable-Phenotype (%) [10]: 1% | Population Mitochondria Different-Phenotype (%) [10]: 17% | Population Mitotic Cells (%) [10]: 63% | Population Normal (%) [10]: 96% | Population Pyknosed Nuclei (%) [10]: 8% | Population Tubulin-Different-Phenotype (%) [10]: 10% | Total Cell Count [10]: 700 | Population Apoptotic (%) [11]: 21% | Population Fragmented Nuclei (%) [11]: 15% | Population Healthy Nuclei (%) [11]: 79% | Population Hoechst High Intensity Objects (%) [11]: 3% | Population Membrane Permeable-Phenotype (%) [11]: 1% | Population Mitochondria Different-Phenotype (%) [11]: 11% | Population Mitotic Cells (%) [11]: 78% | Population Normal (%) [11]: 96% | Population Pyknosed Nuclei (%) [11]: 5% | Population Tubulin-Different-Phenotype (%) [11]: 9% | Total Cell Count [11]: 1088 | Population Apoptotic (%) [12]: 27% | Population Fragmented Nuclei (%) [12]: 13% | Population Healthy Nuclei (%) [12]: 82% | Population Hoechst High Intensity Objects (%) [12]: 1% | Population Membrane Permeable-Phenotype (%) [12]: 2% | Population Mitochondria Different-Phenotype (%) [12]: 12% | Population Mitotic Cells (%) [12]: 72% | Population Normal (%) [12]: 98% | Population Pyknosed Nuclei (%) [12]: 4% | Population Tubulin-Different-Phenotype (%) [12]: 6% | Total Cell Count [12]: 947
